The text below walks through data of ChEMBL document CHEMBL1781932 (J Med Chem, 2011).

For data set [1], the system named is Staphylococcus aureus. Description: Antimicrobial activity against methicillin-, tetracycline-resistant Staphylococcus aureus isolate 161 harboring tetM gene by CLSI dilution method. The class given is functional.
In a further data set the test system is Pseudomonas aeruginosa. Description: Antimicrobial activity against tetracycline-susceptible Pseudomonas aeruginosa isolate 111 by CLSI dilution method. The class given is functional. In short, it runs like this:
(§1)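 Broth microdilution per CLSI in fresh cation-adjusted Mueller Hinton broth, kept at 4 °C before testing, with defibrinated horse blood added as appropriate. Strains were from ATCC. MIC in µg/mL. Runs were accepted when comparator antibiotics against ATCC quality-control strains fell within recommended ranges.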

Data set [2] in a line: Cmax in Sprague-Dawley rat at 1 mg/kg, iv administered as single dose measured after 24 to 48 hrs. The data set is classed as ADME, organism-based. More on the design: dose 1 mg/kg, route intravenous. The conditions noted are these: in vivo. In short, it runs like this:
(§2)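 Sprague-Dawley rats (n = 3) were fasted overnight (minimum 12 h) and given a single dose, iv 1 mg/kg or oral 10 mg/kg, in sterile water. Samples were taken over 24–48 h. PK parameters came from noncompartmental analysis.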

The subject of a further data set is Rattus norvegicus. In words: Oral bioavailability in Sprague-Dawley rat at 10 mg/kg administered as single dose. The data set is classed as ADME, organism-based. The settings on record: in vivo. In short, it runs like this: as §2
In data set [3] the test system is Staphylococcus aureus. Description: Antimicrobial activity against tetracycline-resistant Staphylococcus aureus isolate 158 harboring tetK gene by CLSI dilution method. The data set is classed as functional.
For the next data set, the system named is Acinetobacter baumannii. In words: Antimicrobial activity against tetracycline-susceptible Acinetobacter baumannii isolate 110 by CLSI dilution method. The data set is classed as functional. In outline:
as §1

Data set [4] has as its system Staphylococcus aureus. Description: Antimicrobial activity against tetracycline-susceptible Staphylococcus aureus isolate 101 by CLSI dilution method. The data set is classed as functional.
Data set [5] deals with Staphylococcus aureus. In words: Antimicrobial activity against tetracycline-susceptible Staphylococcus aureus Smith isolate 100 by CLSI dilution method. The data set is classed as functional.
In data set [6] the test system is Escherichia coli. Description: Antimicrobial activity against tetracycline-resistant Escherichia coli isolate 155 harboring tetA gene by CLSI dilution method. The data set is classed as functional.
Data set [7] relates to Enterococcus faecalis. In words: Antimicrobial activity against tetracycline-resistant Enterococcus faecalis isolate 159 harboring […] gene by CLSI dilution method. The class given is functional.
Data set [8] concerns Escherichia coli. Description: Antimicrobial activity against tetracycline-susceptible Escherichia coli isolate 107 by CLSI dilution method. The data set is classed as functional. In short, it runs like this:
as §1

The next data set relates to Enterobacter cloacae. Description: Antimicrobial activity against tetracycline-susceptible Enterobacter cloacae isolate 108 by CLSI dilution method. The class given is functional. In short, it runs like this:
as §1

In data set [9] the test system is Streptococcus pneumoniae. In words: Antimicrobial activity against tetracycline-resistant Streptococcus pneumoniae isolate 160 harboring tetM gene by CLSI dilution method. The data set is classed as functional.
Data set [10] concerns Klebsiella pneumoniae. Description: Antimicrobial activity against tetracycline-susceptible Klebsiella pneumoniae isolate 109 by CLSI dilution method. The class given is functional. In short, it runs like this: as §1
Data set [11] can be described thus: Apparent volume of distribution in Sprague-Dawley rat at 1 mg/kg, iv administered as single dose measured after 24 to 48 hrs. The conditions noted are these: in vivo.
The nature of data set [12]: Clearance in Sprague-Dawley rat at 1 mg/kg, iv administered as single dose measured after 24 to 48 hrs. The class given is ADME, organism-based. More on the design: dose 1 mg/kg, route intravenous. The conditions noted are these: in vivo. In outline: as §2
Data set [13] relates to Enterococcus faecalis. Description: Antimicrobial activity against tetracycline-susceptible Enterococcus faecalis isolate 103 by CLSI dilution method. The data set is classed as functional. In outline:
as §1

Data set [14] deals with Klebsiella pneumoniae. Description: Antimicrobial activity against tetracycline-resistant Klebsiella pneumoniae isolate 153 harboring tetA gene by CLSI dilution method. The class given is functional.
The nature of data set [15]: AUC (0 to infinity) in Sprague-Dawley rat at 1 mg/kg, iv administered as single dose measured after 24 to 48 hrs. The class given is ADME, organism-based. More on the design: time infinity, dose 1 mg/kg, route intravenous. The settings on record: plasma. In short, it runs like this: as §2
Data set [16] has as its system Streptococcus pneumoniae. Description: Antimicrobial activity against tetracycline-susceptible Streptococcus pneumoniae isolate 106 by CLSI dilution method. The class given is functional. In short, it runs like this:
as §1

Data set [17] in a line: Elimination half life in Sprague-Dawley rat at 1 mg/kg, iv administered as single dose. The data set is classed as ADME, organism-based. Also noted: dose 1 mg/kg, route intravenous. The conditions noted are these: in vivo, read-out: beta t1/2 (converted). In outline: as §2
Data set [18] relates to Staphylococcus aureus. In words: Antimicrobial activity against tetracycline-susceptible Staphylococcus aureus Smith isolate 100 infected in iv dosed mouse systemic infection model assessed as survival of mouse administered 60 mins post infection measured up to 48 hrs. The settings on record: Smith isolate 100, iv, read-out: PD50. The class given is functional. In outline:
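Mouse septicemia model with S. aureus ATCC 13709 mixed with 5% mucin, given intraperitoneally at 2.1×10^6 cfu/mouse. Compound was dosed intravenously 60 min after infection at 0.3–30 mg/kg in sterile water, 6 mice/dose group, with untreated infection controls. Survival was followed over 48 h. PD50 was derived by Probit analysis with 95% CI.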

As usually defined, the MIC is the lowest concentration found to suppress growth. A low value points to a more susceptible organism. What is called Cmax is the peak of the concentration-time curve. For orientation: clearance means a measure of how efficiently the substance is removed, as volume per time. The low end stands for inefficient removal, the high end for efficient removal. Broadly, the AUC(0-inf) is the area under the concentration-time curve extrapolated to infinity. Read a low AUC(0-inf) as less exposure.

SMILES strings stand for the structures. In brackets after ≈: the same amount, converted by molar mass.

For `COc1c2c(c(O)c3cc(CN4CC(F)C4)ccc13)C(=O)C1=C(O)[C@]3(O)C(=O)C(C(N)=O)=C(O)[C@@H](N(C)C)[C@@H]3C[C@@H]1C2`, the minimal inhibitory concentration (MIC) in the data set with Staphylococcus aureus [1] is 1 µg/mL (≈ 1.72 µM); with Pseudomonas aeruginosa, 32 µg/mL (≈ 55 µM); against Staphylococcus aureus [3], 0.125 µg/mL (≈ 0.215 µM); in the data set on Acinetobacter baumannii it was 0.25 µg/mL (≈ 0.43 µM); in the data set with Staphylococcus aureus [4], 0.25 µg/mL (≈ 0.43 µM); against Staphylococcus aureus [5], 1 µg/mL (≈ 1.72 µM). Further, the MIC in the data set on Escherichia coli [6] turned out to be 8 µg/mL (≈ 13.8 µM); against Enterococcus faecalis [7], 2 µg/mL (≈ 3.44 µM); in the data set with Escherichia coli [8] it was 2 µg/mL (≈ 3.44 µM); against Enterobacter cloacae, 8 µg/mL (≈ 13.8 µM); against Streptococcus pneumoniae [9], 0.0313 µg/mL (≈ 0.0538 µM); against Klebsiella pneumoniae [10], 4 µg/mL (≈ 6.88 µM). Moreover, the MIC in the data set on Enterococcus faecalis [13] was found to be 0.125 µg/mL (≈ 0.215 µM); against Klebsiella pneumoniae [14], 8 µg/mL (≈ 13.8 µM); against Streptococcus pneumoniae [16], 0.0156 µg/mL (≈ 0.0268 µM). The molecule also gave a Cmax in data set [2] of 237 ng/mL. Further, in the data set with Rattus norvegicus, the F is 17.7%. The Vd in data set [11] came to 5.06 L/kg. The molecule further came in with a clearance in [12] of 63.9 mL/min/kg. The area under the curve AUC(0-inf) in [15] stood at 451 ng·h/mL. Moreover, the half-life in data set [17] was 1.5 h.
`CN(C)[C@@H]1C(O)=C(C(N)=O)C(=O)[C@@]2(O)C(O)=C3C(=O)c4c(c(F)c5ccc(CN6CCC6)cc5c4O)C[C@H]3C[C@@H]12`: the MIC is 1 µg/mL (≈ 1.81 µM) against Staphylococcus aureus [1]; 32 µg/mL (≈ 58 µM) with Pseudomonas aeruginosa; 0.25 µg/mL (≈ 0.453 µM) against Staphylococcus aureus [3]; 0.5 µg/mL (≈ 0.907 µM) in the data set with Acinetobacter baumannii; 0.25 µg/mL (≈ 0.453 µM) with Staphylococcus aureus [4]; 4 µg/mL (≈ 7.25 µM) against Escherichia coli [6]. In addition, the MIC in the data set with Enterococcus faecalis [7] worked out at 2 µg/mL (≈ 3.63 µM); in the data set on Escherichia coli [8], 1 µg/mL (≈ 1.81 µM); in the data set with Enterobacter cloacae, 2 µg/mL (≈ 3.63 µM); in the data set with Streptococcus pneumoniae [9], 0.125 µg/mL (≈ 0.227 µM); in the data set on Klebsiella pneumoniae [10], 2 µg/mL (≈ 3.63 µM); in the data set with Enterococcus faecalis [13] it was 0.25 µg/mL (≈ 0.453 µM). The values for the minimal inhibitory concentration (MIC) against Klebsiella pneumoniae [14] and against Streptococcus pneumoniae [16] were 4 µg/mL (≈ 7.25 µM) and 0.0625 µg/mL (≈ 0.113 µM), respectively. Moreover, in data set [2], the peak level (Cmax) was 73 ng/mL. For the same molecule, in the data set on Staphylococcus aureus [18], the ED50 was found to be 0.3 mg/kg. Moreover, in [11], the Vd was 41.9 L/kg. The same molecule displayed a clearance in data set [12] of 52.4 mL/min/kg. This molecule also came in with an area under the curve AUC(0-inf) in data set [15] of 354 ng·h/mL. Also, the half-life in [17] was 8.01 h.
For the molecule `CN(C)c1ccc(-c2ccc3cc4c(c(O)c3c2)C(=O)C2=C(O)[C@]3(O)C(=O)C(C(N)=O)=C(O)[C@@H](N(C)C)[C@@H]3C[C@@H]2C4)cc1`, the MIC with Staphylococcus aureus [1] was more than 32 µg/mL; in the data set on Pseudomonas aeruginosa it was more than 32 µg/mL; against Staphylococcus aureus [3], 16 µg/mL (≈ 27.4 µM); with Acinetobacter baumannii, more than 32 µg/mL; against Staphylococcus aureus [4], more than 32 µg/mL; in the data set on Escherichia coli [6], more than 32 µg/mL. Moreover, the MIC was 16 µg/mL (≈ 27.4 µM) against Enterococcus faecalis [7]; more than 32 µg/mL in the data set with Escherichia coli [8]; more than 32 µg/mL against Enterobacter cloacae; more than 32 µg/mL against Streptococcus pneumoniae [9]; more than 32 µg/mL in the data set with Klebsiella pneumoniae [10]; more than 32 µg/mL in the data set on Enterococcus faecalis [13]. For the same molecule, the MIC in the data set on Klebsiella pneumoniae [14] and in the data set on Streptococcus pneumoniae [16] was more than 32 µg/mL in each case.
With `CN(C)c1cc(NC(=O)CNC(C)(C)C)c(O)c2c1C[C@H]1C[C@H]3[C@H](N(C)C)C(O)=C(C(N)=O)C(=O)[C@@]3(O)C(O)=C1C2=O` [TIGECYCLINE], the MIC is 0.125 µg/mL (≈ 0.213 µM) against Staphylococcus aureus [1]; 8 µg/mL (≈ 13.7 µM) against Pseudomonas aeruginosa; 0.0625 µg/mL (≈ 0.107 µM) with Staphylococcus aureus [3]; 0.25 µg/mL (≈ 0.427 µM) in the data set on Acinetobacter baumannii; 0.0625 µg/mL (≈ 0.107 µM) against Staphylococcus aureus [4]; 0.0625 µg/mL (≈ 0.107 µM) against Staphylococcus aureus [5]. The MIC against Escherichia coli [6] was 0.5 µg/mL (≈ 0.854 µM); against Enterococcus faecalis [7], 0.0625 µg/mL (≈ 0.107 µM); with Escherichia coli [8] it was 0.0313 µg/mL (≈ 0.0534 µM); against Enterobacter cloacae, 0.25 µg/mL (≈ 0.427 µM); against Streptococcus pneumoniae [9] it was 0.0156 µg/mL (≈ 0.0266 µM); against Klebsiella pneumoniae [10], 0.125 µg/mL (≈ 0.213 µM). In addition, the minimal inhibitory concentration (MIC) with Enterococcus faecalis [13] turned out to be 0.0313 µg/mL (≈ 0.0534 µM); against Klebsiella pneumoniae [14], 1 µg/mL (≈ 1.71 µM); in the data set with Streptococcus pneumoniae [16], 0.0156 µg/mL (≈ 0.0266 µM). Also, in [2], the maximum concentration (Cmax) was 428 ng/mL. Moreover, the ED50 with Staphylococcus aureus [18] was 0.35 mg/kg. The molecule further displayed an area under the curve AUC(0-inf) in data set [15] of 1050 ng·h/mL. In data set [17], the half-life is 4.6 h.
